Measurements reported in ChEMBL document CHEMBL3108732, “Synthesis and evaluation of analogues of N-phthaloyl-l-tryptophan (RG108) as inhibitors of DNA methyltransferase 1” (J Med Chem, 2014).
The source made the active and inactive calls. The rule behind the calls is not given here.

How the values were obtained:
[1] = biological target: T1, DNA (cytosine-5)-methyltransferase 1 (Homo sapiens, UniProt P26358); experiment: Inhibition of human recombinant DNMT1 expressed in […] assessed as inhibition of tritiated methyl incorporation from [3H]-labeled AdoMet into hemimethylated DNA duplex at 500 uM after 2 hrs by liquid scintillation counting analysis relative to control; assay type: cell-based
T1 sequence (P26358 whole entry): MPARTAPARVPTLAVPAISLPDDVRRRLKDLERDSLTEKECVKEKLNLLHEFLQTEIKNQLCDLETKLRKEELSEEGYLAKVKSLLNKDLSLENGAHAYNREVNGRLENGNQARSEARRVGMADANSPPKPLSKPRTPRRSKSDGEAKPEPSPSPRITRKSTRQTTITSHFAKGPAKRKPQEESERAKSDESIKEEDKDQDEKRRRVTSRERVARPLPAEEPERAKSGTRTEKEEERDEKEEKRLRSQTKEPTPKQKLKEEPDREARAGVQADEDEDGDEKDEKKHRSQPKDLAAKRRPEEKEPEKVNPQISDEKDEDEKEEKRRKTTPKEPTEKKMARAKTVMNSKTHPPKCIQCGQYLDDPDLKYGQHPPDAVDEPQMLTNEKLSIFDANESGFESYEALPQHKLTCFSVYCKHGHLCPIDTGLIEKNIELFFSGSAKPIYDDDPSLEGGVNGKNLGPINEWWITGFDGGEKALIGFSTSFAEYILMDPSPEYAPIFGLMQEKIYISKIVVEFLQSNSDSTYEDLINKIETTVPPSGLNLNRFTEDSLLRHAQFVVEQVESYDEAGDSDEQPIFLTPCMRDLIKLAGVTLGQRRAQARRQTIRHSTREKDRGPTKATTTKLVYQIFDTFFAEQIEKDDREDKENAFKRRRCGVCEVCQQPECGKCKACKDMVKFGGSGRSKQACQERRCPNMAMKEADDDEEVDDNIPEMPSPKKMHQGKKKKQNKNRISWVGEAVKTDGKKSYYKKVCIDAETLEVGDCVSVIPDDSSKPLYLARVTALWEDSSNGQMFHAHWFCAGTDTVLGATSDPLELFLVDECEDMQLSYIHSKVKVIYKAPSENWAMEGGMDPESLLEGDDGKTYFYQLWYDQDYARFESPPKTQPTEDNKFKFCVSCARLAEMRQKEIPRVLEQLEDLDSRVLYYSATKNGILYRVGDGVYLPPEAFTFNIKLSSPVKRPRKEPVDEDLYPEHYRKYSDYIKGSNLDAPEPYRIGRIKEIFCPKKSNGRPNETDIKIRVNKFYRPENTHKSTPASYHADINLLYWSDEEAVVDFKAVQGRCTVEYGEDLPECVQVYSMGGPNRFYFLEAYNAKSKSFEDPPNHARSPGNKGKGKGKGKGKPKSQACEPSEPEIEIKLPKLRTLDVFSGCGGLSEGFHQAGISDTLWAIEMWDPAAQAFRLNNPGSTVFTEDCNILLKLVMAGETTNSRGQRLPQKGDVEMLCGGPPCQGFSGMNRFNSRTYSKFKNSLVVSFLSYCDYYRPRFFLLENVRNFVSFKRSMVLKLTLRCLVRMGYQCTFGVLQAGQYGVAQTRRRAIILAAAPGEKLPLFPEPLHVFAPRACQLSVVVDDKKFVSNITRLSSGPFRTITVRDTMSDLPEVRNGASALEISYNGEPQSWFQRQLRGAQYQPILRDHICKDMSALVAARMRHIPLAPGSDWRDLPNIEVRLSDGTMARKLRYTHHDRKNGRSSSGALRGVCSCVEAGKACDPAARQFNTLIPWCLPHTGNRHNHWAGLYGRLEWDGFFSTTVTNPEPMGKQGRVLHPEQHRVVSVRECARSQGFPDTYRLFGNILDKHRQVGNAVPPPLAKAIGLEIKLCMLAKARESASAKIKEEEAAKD
Procedure, shortened: (§1)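 Human recombinant DNMT1 transferred tritiated methyl from [3H]-AdoMet onto a short hemimethylated DNA duplex carrying 8 CpGs, and direct incorporation of the radiolabel was measured. Compounds were first screened at a single concentration.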

[2] = Inhibition of G9a (unknown origin) by [3H]-SAM incorporation assay
Procedure, shortened: (§2)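 In vitro methyltransferase activity was quantified with a biotin–avidin microplate kinetic assay based on [3H]-SAM incorporation. G9a was tested up to 1 mM.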

[3] = Inhibition of Escherichia coli DAM by [3H]-SAM incorporation assay; procedure, shortened: as §2
DU-145 = experiment: Cytotoxicity against human DU145 cells after 72 hrs by MTS assay; assay type: functional; settings: DU-145, 72 h, read-out: TC50 (the source's name)
[4] = biological target: DNA (cytosine-5)-methyltransferase 3A (Mus musculus) (UniProt O88508); experiment: Binding affinity to mouse Dnmt3A catalytic domain assessed as inhibition of AdoHcy binding at 0.85 mM by WaterLOGSY spectroscopic analysis
[5] = Inhibition of Spiroplasma M.SssI using unmethylated DNA as substrate after 2 hrs by agarose gel electrophoresis
[6] = biological target: T1, DNA (cytosine-5)-methyltransferase 1; experiment: Inhibition of human recombinant DNMT1 expressed in […] assessed as inhibition of tritiated methyl incorporation from [3H]-labeled AdoMet into hemimethylated DNA duplex after 2 hrs by liquid scintillation counting analysis; assay type: cell-based; procedure, shortened: as §1

inhibition [1] | IC50 [6] [µM] | Structure (SMILES) | CC50 (DU-145) [µM] | also measured
inactive |  | O=C(O)[C@H](Cc1ccccc1)N1C(=O)c2ccccc2C1=O |  | 
inactive |  | N[C@@H](Cc1c[nH]c2ccccc12)C(=O)O |  | 
inactive |  | O=C(CN1C(=O)c2ccccc2C1=O)N[C@@H](Cc1c[nH]c2ccccc12)C(=O)O |  | 
inactive |  | O=C(O)[C@@H]1[C@H](Cc2c[nH]c3ccccc23)CCN1C(=O)CN1C(=O)c2ccccc2C1=O |  | 
inactive |  | O=C(O)[C@H](Cc1c[nH]c2ccccc12)n1c(=O)[nH]c2ccccc2c1=O |  | 
50% |  | O=C(O)C1C(Cc2c[nH]c3ccccc23)CCN1C(=O)c1ccccc1 (stereo not given) |  | IC50 [2]: > 1000 µM; IC50 [3]: > 750 µM
 | 390 | O=C(O)[C@H](Cc1c[nH]c2ccccc12)N1C(=O)c2ccccc2C1=O | 660 | inhibition [4]: 50%; IC50 [5]: 0.115 µM
inactive |  | NC(=O)[C@H](Cc1c[nH]c2ccccc12)N1C(=O)c2ccccc2C1=O |  | 
 | 50 | O=C(O)[C@H]1[C@@H](Cc2c[nH]c3ccccc23)CCN1C(=O)c1ccc2ccccc2c1 | 130 | 
 | 40 | O=C(O)[C@H](Cc1c[nH]c2ccccc12)NSc1ccc([N+](=O)[O-])cc1[N+](=O)[O-] | 103 | 
inactive |  | O=C(O)[C@H](Cc1c[nH]c2ccccc12)CN1C(=O)c2ccccc2C1=O |  | 
 | 230 | O=C(O)[C@H](Cc1csc2ccccc12)N1C(=O)c2ccccc2C1=O |  | 
50% |  | O=C(O)C1C(Cc2c[nH]c3ccccc23)CCN1C(=O)c1ccc2ccccc2c1 (stereo not given) |  | 
 | 73 | O=C(O)[C@H]1[C@@H](Cc2c[nH]c3ccccc23)CCN1C(=O)c1ccccc1 | 232 | 
 | 80 | O=C(O)[C@@H]1[C@H](Cc2c[nH]c3ccccc23)CCN1Sc1ccc([N+](=O)[O-])cc1[N+](=O)[O-] | 250 | 
 | 128 | O=C(O)[C@@H]1[C@H](Cc2c[nH]c3ccccc23)CCN1C(=O)c1ccc2ccccc2c1 | 280 | 
 | 20 | O=C(O)[C@H](Cc1c[nH]c2ccccc12)NSc1ncccc1[N+](=O)[O-] | 211 | 
inactive |  | O=C(O)[C@@H](Cc1c[nH]c2ccccc12)CN1C(=O)c2ccccc2C1=O |  | 
inactive |  | O=C(O)[C@H](Cc1cc(=O)[nH]c2ccccc12)N1C(=O)c2ccccc2C1=O |  | 
inactive |  | O=C(O)CN1C(=O)c2ccccc2C1=O |  | 
inactive |  | O=C(O)C[C@H](Cc1c[nH]c2ccccc12)N1C(=O)c2ccccc2C1=O |  | 
 | 98 | O=C(O)[C@@H]1[C@H](Cc2c[nH]c3ccccc23)CCN1C(=O)c1ccccc1 | 230 | 

Structure (SMILES) | inhibition [1] | IC50 [6] [µM] | CC50 (DU-145) [µM] | also measured
O=C(O)[C@H](Cc1c[nH]cn1)N1C(=O)c2ccccc2C1=O | inactive |  |  | 
